In paper PMC5615838 (Toxicology Reports, 2016):

Tests used:
bone marrow PCEs = assay: in vivo micronucleus assay; design: species or system mouse; settings: 500, 1000, 2000 mg/kg bw/day (oral), 2 days, male CD-1 mice
[1] = toxicokinetics in 90-day toxicity study; format: in vivo, rat; settings: for AUC(0-t) / Cmax: rat, plasma, po; for AUC(0-t): AUC0-24h
In short: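 In the 90-day dietary study (10, 30, 100 mg/kg bw/day), plasma taken at 6 time points over 24 h on Day 7, Week 6 and Week 13, assayed by validated LC-MS/MS. […] Accumulation ratio = AUC0-24h at Week 6 or 13 / Day 7.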

[2] = female, Sprague-Dawley [Crl:CD(SD)], 10 mg/kg, Day 7, 10 mg/kg bw, F
[3] = female, Sprague-Dawley [Crl:CD(SD)], 10 mg/kg, Week 13, 10 mg/kg bw, F
[4] = female, Sprague-Dawley [Crl:CD(SD)], 30 mg/kg, Day 7, 30 mg/kg bw, F
[5] = female, Sprague-Dawley [Crl:CD(SD)], 30 mg/kg, Week 13, 30 mg/kg bw, F
[6] = female, Sprague-Dawley [Crl:CD(SD)], 100 mg/kg, Day 7, 100 mg/kg bw, F
[7] = female, Sprague-Dawley [Crl:CD(SD)], 100 mg/kg, Week 13, 100 mg/kg bw, F
[8] = female, Sprague-Dawley, 10 mg/kg, Week 6, 10 mg/kg bw, F
[9] = female, Sprague-Dawley, 30 mg/kg, Week 6, 30 mg/kg bw, F
[10] = female, Sprague-Dawley, 100 mg/kg, Week 6, 100 mg/kg bw, F
[11] = male, Sprague-Dawley [Crl:CD(SD)], 10 mg/kg, Day 7, 10 mg/kg bw, M
[12] = male, Sprague-Dawley [Crl:CD(SD)], 10 mg/kg, Week 13, 10 mg/kg bw, M
[13] = male, Sprague-Dawley [Crl:CD(SD)], 30 mg/kg, Day 7, 30 mg/kg bw, M
[14] = male, Sprague-Dawley [Crl:CD(SD)], 30 mg/kg, Week 13, 30 mg/kg bw, M
[15] = male, Sprague-Dawley [Crl:CD(SD)], 100 mg/kg, Day 7, 100 mg/kg bw, M
[16] = male, Sprague-Dawley [Crl:CD(SD)], 100 mg/kg, Week 13, 100 mg/kg bw, M
[17] = male, Sprague-Dawley, 10 mg/kg, Week 6, 10 mg/kg bw, M
[18] = male, Sprague-Dawley, 30 mg/kg, Week 6, 30 mg/kg bw, M
[19] = male, Sprague-Dawley, 100 mg/kg, Week 6, 100 mg/kg bw, M

For `Cc1noc(C)c1Cn1cc(N2C(=O)CN(Cc3cccc(O)c3)C2=O)cn1` [S6821, 3-(1-((3,5-dimethylisoxazol-4-yl)methyl)-1H-pyrazol-4-yl)-1-(3-hydroxybenzyl)imidazolidine-2,4-dione], the “Micronucleus formation (in vivo), Result” value (bone marrow PCEs) was “Negative”, the “Cmax and AUC0-24h higher than predicted from a linear relationship” value ([1]; 100 mg/kg bw/day, females) was roughly 1.3 fold and the “Cmax and AUC0-24h lower than predicted from a linear relationship” value ([1]; 100 mg/kg bw/day, males) was roughly 32%. The AUC0-24h/dose ([1]; Day 7, 10 mg/kg bw, F) was 12.2 ng·h/mL/mg/kg, the “AUC0-24h Ratio” value ([1]; Day 7, 10 mg/kg bw, F) was 1 and the “Cmax Ratio” value ([1]; Day 7, 10 mg/kg bw, F) was 1. For the same compound, the AUC0-24h/dose ([1]; Day 7, 10 mg/kg bw, M) was 11.8 ng·h/mL/mg/kg, the “AUC0-24h Ratio” value ([1]; Day 7, 10 mg/kg bw, M) was 1 and the “Cmax Ratio” value ([1]; Day 7, 10 mg/kg bw, M) was 1. For the same compound, the AUC0-24h/dose ([1]; Day 7, 30 mg/kg bw, F) was 14.5 ng·h/mL/mg/kg, the “AUC0-24h Ratio” value ([1]; Day 7, 30 mg/kg bw, F) was 3.5 and the “Cmax Ratio” value ([1]; Day 7, 30 mg/kg bw, F) was 3.8. For the same compound, the AUC0-24h/dose ([1]; Day 7, 30 mg/kg bw, M) was 9.83 ng·h/mL/mg/kg, the “AUC0-24h Ratio” value ([1]; Day 7, 30 mg/kg bw, M) was 2.5 and the “Cmax Ratio” value ([1]; Day 7, 30 mg/kg bw, M) was 2.8. For the same compound, the AUC0-24h/dose ([1]; Day 7, 100 mg/kg bw, F) was 15.0 ng·h/mL/mg/kg, the “AUC0-24h Ratio” value ([1]; Day 7, 100 mg/kg bw, F) was 12.3 and the “Cmax Ratio” value ([1]; Day 7, 100 mg/kg bw, F) was 13.7. The AUC0-24h/dose ([1]; Day 7, 100 mg/kg bw, M) was 8.44 ng·h/mL/mg/kg, the “AUC0-24h Ratio” value ([1]; Day 7, 100 mg/kg bw, M) was 7.2 and the “Cmax Ratio” value ([1]; Day 7, 100 mg/kg bw, M) was 6.8. For the same compound, the “ACUM Ratio” value ([1]; Week 6, 10 mg/kg bw, F) was 0.93, the AUC0-24h/dose ([1]; Week 6, 10 mg/kg bw, F) was 11.3 ng·h/mL/mg/kg and the “AUC0-24h Ratio” value ([1]; Week 6, 10 mg/kg bw, F) was 1. For the same compound, the “Cmax Ratio” value ([1]; Week 6, 10 mg/kg bw, F) was 1, the “ACUM Ratio” value ([1]; Week 6, 10 mg/kg bw, M) was 1.07 and the AUC0-24h/dose ([1]; Week 6, 10 mg/kg bw, M) was 12.6 ng·h/mL/mg/kg. The “AUC0-24h Ratio” value ([1]; Week 6, 10 mg/kg bw, M) was 1, the “Cmax Ratio” value ([1]; Week 6, 10 mg/kg bw, M) was 1 and the “ACUM Ratio” value ([1]; Week 6, 30 mg/kg bw, F) was 0.76. The AUC0-24h/dose ([1]; Week 6, 30 mg/kg bw, F) was 11.0 ng·h/mL/mg/kg, the “AUC0-24h Ratio” value ([1]; Week 6, 30 mg/kg bw, F) was 2.9 and the “Cmax Ratio” value ([1]; Week 6, 30 mg/kg bw, F) was 2.8. For the same compound, the “ACUM Ratio” value ([1]; Week 6, 30 mg/kg bw, M) was 0.99, the AUC0-24h/dose ([1]; Week 6, 30 mg/kg bw, M) was 9.77 ng·h/mL/mg/kg and the “AUC0-24h Ratio” value ([1]; Week 6, 30 mg/kg bw, M) was 2.3. For the same compound, the “Cmax Ratio” value ([1]; Week 6, 30 mg/kg bw, M) was 2.3, the “ACUM Ratio” value ([1]; Week 6, 100 mg/kg bw, F) was 0.87 and the AUC0-24h/dose ([1]; Week 6, 100 mg/kg bw, F) was 13.0 ng·h/mL/mg/kg. The “AUC0-24h Ratio” value ([1]; Week 6, 100 mg/kg bw, F) was 11.5, the “Cmax Ratio” value ([1]; Week 6, 100 mg/kg bw, F) was 15.1 and the “ACUM Ratio” value ([1]; Week 6, 100 mg/kg bw, M) was 0.90. For the same compound, the AUC0-24h/dose ([1]; Week 6, 100 mg/kg bw, M) was 7.58 ng·h/mL/mg/kg, the “AUC0-24h Ratio” value ([1]; Week 6, 100 mg/kg bw, M) was 6.0 and the “Cmax Ratio” value ([1]; Week 6, 100 mg/kg bw, M) was 4.1. The “ACUM Ratio” value ([1]; Week 13, 10 mg/kg bw, F) was 1.02, the AUC0-24h/dose ([1]; Week 13, 10 mg/kg bw, F) was 12.5 ng·h/mL/mg/kg and the “AUC0-24h Ratio” value ([1]; Week 13, 10 mg/kg bw, F) was 1. The “Cmax Ratio” value ([1]; Week 13, 10 mg/kg bw, F) was 1, the “ACUM Ratio” value ([1]; Week 13, 10 mg/kg bw, M) was 1.04 and the AUC0-24h/dose ([1]; Week 13, 10 mg/kg bw, M) was 12.3 ng·h/mL/mg/kg. For the same compound, the “AUC0-24h Ratio” value ([1]; Week 13, 10 mg/kg bw, M) was 1, the “Cmax Ratio” value ([1]; Week 13, 10 mg/kg bw, M) was 1 and the “ACUM Ratio” value ([1]; Week 13, 30 mg/kg bw, F) was 0.79. The AUC0-24h/dose ([1]; Week 13, 30 mg/kg bw, F) was 11.5 ng·h/mL/mg/kg, the “AUC0-24h Ratio” value ([1]; Week 13, 30 mg/kg bw, F) was 2.8 and the “Cmax Ratio” value ([1]; Week 13, 30 mg/kg bw, F) was 2.4. For the same compound, the “ACUM Ratio” value ([1]; Week 13, 30 mg/kg bw, M) was 1.03, the AUC0-24h/dose ([1]; Week 13, 30 mg/kg bw, M) was 10.2 ng·h/mL/mg/kg and the “AUC0-24h Ratio” value ([1]; Week 13, 30 mg/kg bw, M) was 2.5. For the same compound, the “Cmax Ratio” value ([1]; Week 13, 30 mg/kg bw, M) was 3.1, the “ACUM Ratio” value ([1]; Week 13, 100 mg/kg bw, F) was 1.11 and the AUC0-24h/dose ([1]; Week 13, 100 mg/kg bw, F) was 16.7 ng·h/mL/mg/kg. The “AUC0-24h Ratio” value ([1]; Week 13, 100 mg/kg bw, F) was 13.4, the “Cmax Ratio” value ([1]; Week 13, 100 mg/kg bw, F) was 12.9 and the “ACUM Ratio” value ([1]; Week 13, 100 mg/kg bw, M) was 1.10. For the same compound, the AUC0-24h/dose ([1]; Week 13, 100 mg/kg bw, M) was 9.25 ng·h/mL/mg/kg, the “AUC0-24h Ratio” value ([1]; Week 13, 100 mg/kg bw, M) was 7.5 and the “Cmax Ratio” value ([1]; Week 13, 100 mg/kg bw, M) was 9.1. The AUC(0-t) [1, 2] was 122 ng·h/mL, the AUC(0-t) [1, 3] was 125 ng·h/mL and the Cmax [1, 2] was 7.22 ng/mL. The Cmax [1, 3] was 8.32 ng/mL, the AUC(0-t) [1, 4] was 436 ng·h/mL and the AUC(0-t) [1, 5] was 344 ng·h/mL. It also gave a Cmax [1, 4] of 27.7 ng/mL, a Cmax [1, 5] of 19.8 ng/mL and an AUC(0-t) [1, 6] of 1500 ng·h/mL. The AUC(0-t) [1, 7] was 1670 ng·h/mL, the Cmax [1, 6] was 99 ng/mL and the Cmax [1, 7] was 107 ng/mL. For the same compound, the AUC(0-t) [1, 8] was 113 ng·h/mL, the Cmax [1, 8] was 6.34 ng/mL and the AUC(0-t) [1, 9] was 331 ng·h/mL. It also gave a Cmax [1, 9] of 17.5 ng/mL, an AUC(0-t) [1, 10] of 1300 ng·h/mL and a Cmax [1, 10] of 95.6 ng/mL. For the same compound, the AUC(0-t) [1, 11] was 118 ng·h/mL, the AUC(0-t) [1, 12] was 123 ng·h/mL and the Cmax [1, 11] was 6.05 ng/mL. It also gave a Cmax [1, 12] of 5.99 ng/mL, an AUC(0-t) [1, 13] of 295 ng·h/mL and an AUC(0-t) [1, 14] of 305 ng·h/mL. For the same compound, the Cmax [1, 13] was 16.7 ng/mL, the Cmax [1, 14] was 18.3 ng/mL and the AUC(0-t) [1, 15] was 844 ng·h/mL. It also gave an AUC(0-t) [1, 16] of 925 ng·h/mL, a Cmax [1, 15] of 41.4 ng/mL and a Cmax [1, 16] of 54.7 ng/mL. For the same compound, the AUC(0-t) [1, 17] was 126 ng·h/mL, the Cmax [1, 17] was 10.7 ng/mL and the AUC(0-t) [1, 18] was 293 ng·h/mL. It also gave a Cmax [1, 18] of 24.6 ng/mL, an AUC(0-t) [1, 19] of 758 ng·h/mL and a Cmax [1, 19] of 43.7 ng/mL.
